Converted amounts (≈) assume the structure as drawn.
What was measured:
[1] = target: T1, Metabotropic glutamate receptor 2 (Homo sapiens, UniProt Q14416); test: Positive allosteric modulation of mGlu2 receptor assessed as potentiation of glutamate-induced calcium mobilization; assay type: functional
[2] = Plasma protein binding in human; assay type: ADME, cell-free; conditions: read-out: PPB (converted)
[3] = Kinetic solubility of the compound at pH 7.4 at room temperature; assay type: physicochemical; conditions: buffer, read-out: Kinetic_solubility
Outline: (§1)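 Kinetic solubility measured from DMSO stock solutions at room temperature. Assay run at the pH named in each line.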

P-gp (MDR1) [4] = test: Apparent permeability from basolateral to apical side of dog MDCK cells expressing human MDR1 by P-gp substrate assay; assay type: ADME, cell-based, Canis lupus familiaris
Outline: (§2)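 MDCK cells transfected with human MDR1, used as a P-gp substrate assay. Permeability measured in both directions, apical-to-basolateral and basolateral-to-apical. The efflux ratio is taken as B→A over A→B.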

P-gp (MDR1) [5] = test: Apparent permeability from apical to basolateral side of dog MDCK cells expressing human MDR1 by P-gp substrate assay; assay type: ADME, cell-based, Canis lupus familiaris; outline: as §2
[6] = target: T2, Metabotropic glutamate receptor 3 (Homo sapiens, UniProt Q14832); test: Negative allosteric modulation of mGlu3 receptor
T2 sequence (Q14832 whole entry): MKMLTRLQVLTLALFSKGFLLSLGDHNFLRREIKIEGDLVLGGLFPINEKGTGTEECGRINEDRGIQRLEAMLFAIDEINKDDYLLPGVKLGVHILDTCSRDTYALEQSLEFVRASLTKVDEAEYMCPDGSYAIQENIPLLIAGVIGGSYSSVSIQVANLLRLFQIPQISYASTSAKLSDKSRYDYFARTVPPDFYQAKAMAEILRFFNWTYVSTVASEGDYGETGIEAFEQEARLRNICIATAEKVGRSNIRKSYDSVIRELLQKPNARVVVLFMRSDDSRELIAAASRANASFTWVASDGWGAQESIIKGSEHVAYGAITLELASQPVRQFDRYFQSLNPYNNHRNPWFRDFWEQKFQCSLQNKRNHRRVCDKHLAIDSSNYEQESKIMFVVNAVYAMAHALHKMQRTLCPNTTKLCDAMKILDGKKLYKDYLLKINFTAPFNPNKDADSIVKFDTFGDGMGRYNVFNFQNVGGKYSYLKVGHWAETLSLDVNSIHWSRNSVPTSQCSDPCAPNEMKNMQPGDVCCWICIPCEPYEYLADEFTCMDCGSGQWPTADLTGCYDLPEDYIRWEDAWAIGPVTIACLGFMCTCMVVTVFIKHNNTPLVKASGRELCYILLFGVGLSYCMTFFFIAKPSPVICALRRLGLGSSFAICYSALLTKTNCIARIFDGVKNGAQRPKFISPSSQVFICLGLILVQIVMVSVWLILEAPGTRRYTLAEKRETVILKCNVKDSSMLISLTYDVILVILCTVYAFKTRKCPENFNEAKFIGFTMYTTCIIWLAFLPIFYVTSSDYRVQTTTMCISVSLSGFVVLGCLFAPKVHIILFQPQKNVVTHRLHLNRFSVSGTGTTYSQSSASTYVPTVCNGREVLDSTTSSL

[7] = Fraction unbound in rat plasma; assay type: ADME, cell-free
[8] = Intrinsic clearance in human microsomes; assay type: ADME, Microsome
Outline: (§3)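 Intrinsic clearance measured in rat and human liver microsomes. Hepatic blood flow references given as 20 mL/min for rat and 1.5 L/min for human.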

[9] = Apparent permeability of the compound by PAMPA assay; assay type: ADME
Outline: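 Passive permeability measured in a PAMPA assay.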

[10] = Lipophilicity, log D of the compound at pH 7.4; assay type: physicochemical; conditions: buffer
[11] = target: T3, Metabotropic glutamate receptor 1 (Homo sapiens, UniProt Q13255); test: Positive allosteric modulation of mGlu1 receptor assessed as potentiation of glutamate-induced calcium mobilization; assay type: functional
T3 sequence (Q13255 whole entry): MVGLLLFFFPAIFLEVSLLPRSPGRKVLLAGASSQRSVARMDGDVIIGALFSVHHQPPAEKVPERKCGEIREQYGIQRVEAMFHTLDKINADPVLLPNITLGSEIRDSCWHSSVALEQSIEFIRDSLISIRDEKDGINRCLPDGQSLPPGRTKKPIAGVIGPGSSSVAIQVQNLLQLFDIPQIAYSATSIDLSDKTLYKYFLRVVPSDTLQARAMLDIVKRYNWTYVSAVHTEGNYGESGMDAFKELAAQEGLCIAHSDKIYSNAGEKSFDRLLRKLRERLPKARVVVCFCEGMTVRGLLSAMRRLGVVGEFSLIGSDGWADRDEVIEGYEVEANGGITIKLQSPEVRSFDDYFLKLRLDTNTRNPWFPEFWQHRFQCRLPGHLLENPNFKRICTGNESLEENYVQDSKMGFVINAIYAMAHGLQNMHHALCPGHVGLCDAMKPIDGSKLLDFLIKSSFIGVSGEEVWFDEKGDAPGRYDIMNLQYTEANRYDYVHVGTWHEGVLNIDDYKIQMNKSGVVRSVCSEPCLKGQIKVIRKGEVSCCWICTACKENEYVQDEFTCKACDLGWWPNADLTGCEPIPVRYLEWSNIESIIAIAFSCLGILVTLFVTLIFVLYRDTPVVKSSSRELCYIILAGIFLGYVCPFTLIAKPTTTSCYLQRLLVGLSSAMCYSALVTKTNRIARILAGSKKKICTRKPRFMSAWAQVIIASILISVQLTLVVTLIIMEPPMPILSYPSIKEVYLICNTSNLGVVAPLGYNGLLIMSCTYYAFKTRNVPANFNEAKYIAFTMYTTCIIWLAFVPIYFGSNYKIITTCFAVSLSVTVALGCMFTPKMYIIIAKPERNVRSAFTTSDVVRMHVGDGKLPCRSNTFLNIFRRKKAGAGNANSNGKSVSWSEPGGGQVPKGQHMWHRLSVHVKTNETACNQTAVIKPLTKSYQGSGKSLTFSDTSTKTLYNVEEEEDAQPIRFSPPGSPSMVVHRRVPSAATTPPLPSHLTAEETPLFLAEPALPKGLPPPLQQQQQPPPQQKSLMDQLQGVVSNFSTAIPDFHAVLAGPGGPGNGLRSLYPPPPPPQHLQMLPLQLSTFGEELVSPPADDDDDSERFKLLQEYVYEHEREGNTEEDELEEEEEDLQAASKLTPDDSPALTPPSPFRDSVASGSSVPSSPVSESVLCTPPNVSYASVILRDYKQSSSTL

[12] = target: T4, Metabotropic glutamate receptor 7 (Homo sapiens, UniProt Q14831); test: Positive allosteric modulation of mGlu7 receptor assessed as potentiation of glutamate-induced calcium mobilization; assay type: functional
T4 sequence (Q14831 whole entry): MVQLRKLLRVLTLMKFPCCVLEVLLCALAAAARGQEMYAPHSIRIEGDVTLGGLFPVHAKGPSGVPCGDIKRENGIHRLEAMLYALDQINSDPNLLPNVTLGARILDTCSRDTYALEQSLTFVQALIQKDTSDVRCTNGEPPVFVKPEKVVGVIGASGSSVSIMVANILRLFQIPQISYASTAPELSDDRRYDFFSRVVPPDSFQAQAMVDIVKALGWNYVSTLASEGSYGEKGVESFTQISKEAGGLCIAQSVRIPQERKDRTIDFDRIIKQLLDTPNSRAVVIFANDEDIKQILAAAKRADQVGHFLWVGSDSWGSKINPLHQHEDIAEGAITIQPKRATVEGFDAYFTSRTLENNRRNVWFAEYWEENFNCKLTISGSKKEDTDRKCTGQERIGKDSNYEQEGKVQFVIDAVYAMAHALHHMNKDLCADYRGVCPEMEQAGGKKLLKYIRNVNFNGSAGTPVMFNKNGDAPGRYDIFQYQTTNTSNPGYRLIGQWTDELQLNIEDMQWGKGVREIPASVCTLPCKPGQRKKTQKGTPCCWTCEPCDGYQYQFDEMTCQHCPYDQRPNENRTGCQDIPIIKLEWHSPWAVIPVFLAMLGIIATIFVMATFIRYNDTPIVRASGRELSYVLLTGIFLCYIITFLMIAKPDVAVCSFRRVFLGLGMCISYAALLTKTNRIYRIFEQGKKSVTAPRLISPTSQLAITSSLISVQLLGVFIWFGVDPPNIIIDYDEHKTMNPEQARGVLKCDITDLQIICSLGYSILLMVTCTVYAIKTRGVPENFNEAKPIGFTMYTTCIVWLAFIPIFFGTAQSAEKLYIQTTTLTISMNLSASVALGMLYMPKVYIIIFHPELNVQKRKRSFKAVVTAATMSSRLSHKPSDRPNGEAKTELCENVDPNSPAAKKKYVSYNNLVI

[13] = target: T2, Metabotropic glutamate receptor 3; test: Positive allosteric modulation of mGlu3 receptor assessed as potentiation of glutamate-induced calcium mobilization; assay type: functional
[14] = target: T3, Metabotropic glutamate receptor 1; test: Negative allosteric modulation of mGlu1 receptor
[15] = Drug uptake in Sprague-Dawley rat brain at 10 mg/kg, po after 1 hr; assay type: ADME, organism-based; parameters: dose 10 mg/kg, route oral; conditions: read-out: Drug uptake
Outline: (§4)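 Sprague-Dawley rats given 10 mg/kg orally as a suspension in 20% aqueous hydroxypropyl-β-cyclodextrin. Plasma and brain levels taken at 1 h post-dose. Brain/plasma ratio derived from these levels.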

[16] = target: T1, Metabotropic glutamate receptor 2; test: Negative allosteric modulation of mGlu2 receptor
[17] = target: T5, Metabotropic glutamate receptor 5 (Homo sapiens, UniProt P41594); test: Positive allosteric modulation of mGlu5 receptor assessed as potentiation of glutamate-induced calcium mobilization; assay type: functional
[18] = target: T5, Metabotropic glutamate receptor 5; test: Negative allosteric modulation of mGlu5 receptor
[19] = Plasma protein binding in rat; assay type: ADME, cell-free; conditions: read-out: PPB (converted)
[20] = target: T4, Metabotropic glutamate receptor 7; test: Negative allosteric modulation of mGlu7 receptor
[21] = Intrinsic clearance in rat microsomes; assay type: ADME, Microsome; outline: as §3
[22] = Kinetic solubility of the compound at pH 1.5 at room temperature; assay type: physicochemical; conditions: buffer, read-out: Kinetic_solubility; outline: as §1
[23] = Fraction unbound in rat brain; assay type: ADME, tissue-based
Outline: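 Brain free fraction determined by dialysis of rat brain homogenate.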

[24] = target: T6, Metabotropic glutamate receptor 4 (Homo sapiens, UniProt Q14833); test: Positive allosteric modulation of human mGlu4 receptor expressed in BHK cells assessed as potentiation of glutamate-induced calcium mobilization after 1 hr by FLIPR assay; assay type: functional, cell-based
T6 sequence (Q14833 whole entry): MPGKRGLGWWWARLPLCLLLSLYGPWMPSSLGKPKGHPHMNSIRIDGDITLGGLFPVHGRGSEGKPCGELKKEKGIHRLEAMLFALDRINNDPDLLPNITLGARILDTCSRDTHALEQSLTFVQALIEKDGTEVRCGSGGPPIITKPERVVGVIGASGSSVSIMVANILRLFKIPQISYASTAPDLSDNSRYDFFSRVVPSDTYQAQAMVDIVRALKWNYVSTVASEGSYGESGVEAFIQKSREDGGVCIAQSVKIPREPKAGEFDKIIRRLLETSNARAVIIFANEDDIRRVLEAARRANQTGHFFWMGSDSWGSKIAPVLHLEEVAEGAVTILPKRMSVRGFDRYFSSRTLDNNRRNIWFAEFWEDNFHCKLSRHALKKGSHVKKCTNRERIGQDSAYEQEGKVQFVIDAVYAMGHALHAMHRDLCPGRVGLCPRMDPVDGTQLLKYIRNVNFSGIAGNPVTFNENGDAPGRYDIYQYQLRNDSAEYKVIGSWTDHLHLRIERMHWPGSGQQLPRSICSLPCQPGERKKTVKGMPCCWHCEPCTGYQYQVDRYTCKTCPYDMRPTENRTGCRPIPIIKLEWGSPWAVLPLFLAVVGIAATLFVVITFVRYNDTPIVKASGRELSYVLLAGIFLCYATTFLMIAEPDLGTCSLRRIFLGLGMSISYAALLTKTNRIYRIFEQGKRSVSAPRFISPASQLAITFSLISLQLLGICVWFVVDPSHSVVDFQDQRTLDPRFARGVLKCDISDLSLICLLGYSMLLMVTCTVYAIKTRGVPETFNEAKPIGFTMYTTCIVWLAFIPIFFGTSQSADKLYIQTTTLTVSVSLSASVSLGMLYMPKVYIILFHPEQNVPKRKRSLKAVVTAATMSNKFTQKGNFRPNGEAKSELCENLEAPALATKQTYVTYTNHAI
Outline: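 Stable BHK line co-expressing human mGlu4 and murine Gα15, plated on poly-D-lysine 24 h ahead. Cells loaded 1 h at 37 °C, 5% CO2 with Calcium 3 dye in HBSS/20 mM HEPES pH 7.4, 0.1% BSA, 2.5 mM probenecid. Test agent added with an EC20 glutamate challenge. Peak fluorescence change read by FLIPR and fitted to the Hill equation. At least two independent runs in duplicate, means reported.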

[25] = Plasma concentration in Sprague-Dawley rat at 10 mg/kg, po after 1 hr; assay type: ADME, organism-based; parameters: dose 10 mg/kg, route oral; outline: as §4
[26] = Fraction unbound in human plasma; assay type: ADME, cell-free
[27] = Ratio of drug level in brain to plasma of Sprague-Dawley rat at 10 mg/kg, po after 1 hr; assay type: ADME, organism-based; parameters: dose 10 mg/kg, route oral; conditions: read-out: BPR; outline: as §4
[28] = Drug uptake in Sprague-Dawley rat cerebrospinal fluid at 10 mg/kg, sc after 1 hr
[29] = target: T6, Metabotropic glutamate receptor 4; test: Positive allosteric modulation of human mGlu4 receptor expressed in BHK cells assessed as potentiation of glutamate-induced response after 1 hr by FLIPR assay relative to glutamate; assay type: cell-based
Outline: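 BHK cells stably co-expressing human mGlu4 and murine G-protein […], grown in DMEM at 37 °C, 5% CO₂. Cells seeded 24 h before assay, then loaded with Calcium 3 no-wash dye in HBSS/HEPES pH 7.4 with 0.1% BSA and 2.5 mM probenecid for 1 h at 37 °C. FLIPR calcium read after stimulation with EC₂₀ glutamate plus compound. Emax is percent of maximal glutamate response. Mean of ≥2 independent duplicate experiments.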

T1 sequence (Q14416 whole entry): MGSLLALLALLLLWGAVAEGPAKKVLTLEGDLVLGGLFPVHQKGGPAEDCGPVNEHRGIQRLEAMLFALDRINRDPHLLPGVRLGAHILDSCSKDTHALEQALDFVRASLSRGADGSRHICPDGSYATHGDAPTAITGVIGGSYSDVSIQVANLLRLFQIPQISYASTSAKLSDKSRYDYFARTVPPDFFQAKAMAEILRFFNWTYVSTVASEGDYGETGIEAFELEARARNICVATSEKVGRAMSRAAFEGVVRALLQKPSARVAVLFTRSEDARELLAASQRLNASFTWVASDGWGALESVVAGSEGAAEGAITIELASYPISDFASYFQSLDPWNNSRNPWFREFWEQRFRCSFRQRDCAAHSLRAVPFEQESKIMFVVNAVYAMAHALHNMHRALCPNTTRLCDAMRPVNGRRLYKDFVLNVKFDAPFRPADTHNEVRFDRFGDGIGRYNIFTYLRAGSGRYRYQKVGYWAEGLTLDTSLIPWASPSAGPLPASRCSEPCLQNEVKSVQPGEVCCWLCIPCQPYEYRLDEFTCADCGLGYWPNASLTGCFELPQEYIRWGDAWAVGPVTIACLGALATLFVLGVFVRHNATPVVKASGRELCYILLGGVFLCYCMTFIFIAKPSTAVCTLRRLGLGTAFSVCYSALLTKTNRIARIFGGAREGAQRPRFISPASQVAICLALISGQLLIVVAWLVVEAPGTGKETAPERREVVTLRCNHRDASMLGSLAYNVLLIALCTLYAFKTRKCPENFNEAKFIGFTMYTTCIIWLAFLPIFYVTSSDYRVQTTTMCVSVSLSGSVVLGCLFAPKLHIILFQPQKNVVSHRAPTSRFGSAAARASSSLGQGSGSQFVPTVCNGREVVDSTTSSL

| EC50 [1] [µM] | fraction unbound [2] | solubility kinetic [3] [µM] | Papp B→A (P-gp (MDR1) [4]) [×10⁻⁶ cm/s] | Papp A→B (P-gp (MDR1) [5]) [×10⁻⁶ cm/s] | IC50 [6] [µM] | fraction unbound [7] | CL [8] [L/min] | Papp [9] [×10⁻⁶ cm/s] | logD [10] | EC50 [11] [µM] | EC50 [12] [µM] | EC50 [13] [µM] | IC50 [14] [µM] | concentration at 1 h [15] [ng/g] | CL [21] [mL/min] | solubility kinetic [22] [µM] | fraction unbound [23] | EC50 [24] [µM] | concentration at 1 h [25] [ng/mL] | SMILES | other results |
| --- | --- | --- | --- | --- | --- | --- | --- | --- | --- | --- | --- | --- | --- | --- | --- | --- | --- | --- | --- | --- | --- |
| > 10 | 0.031 | 3 (≈ 0.853 µg/mL) | 21 | 33 | > 10 | 0.006 | 9 | 1.5 | 3.8 | > 10 | > 10 | > 10 | > 10 | 3.1 | 92 | 100 (≈ 28.4 µg/mL) | 0.016 | 0.007 | 0.7 | c1cnc(Nc2nc3c(s2)CCCc2[nH]ncc2-3)nc1 | IC50 [16]: > 10 µM; EC50 [17]: > 10 µM; IC50 [18]: > 10 µM; fraction unbound [19]: 0.006; IC50 [20]: > 10 µM |
|  |  | 120 (≈ 29.2 µg/mL) |  |  |  | 0.092 | 11 | 32.9 | 3.1 |  |  |  |  | 744 | 61 | 220 (≈ 53.5 µg/mL) | 0.014 | 0.41 | 766 | c1ccc(Nc2nc(-c3cn[nH]c3)cs2)nc1 | fraction unbound [26]: 0.035; Kp at 1 h [27]: 1; concentration at 1 h [28]: 52 ng/mL; Emax [29]: 72% |
| > 10 | 0.008 | 0.1 (≈ 0.0269 µg/mL) | 7.7 | 22 | > 10 | 0.023 | 5.6 | 3 | 4 | > 10 | > 10 | > 10 | > 10 | 517 | 37 | 220 (≈ 59.3 µg/mL) | 0.0043 | 0.22 | 987 | c1ccc(Nc2nc3c(s2)CCc2[nH]ncc2-3)nc1 | Kp at 1 h [27]: 0.5; IC50 [16]: > 10 µM; EC50 [17]: > 10 µM; IC50 [18]: > 10 µM; fraction unbound [19]: 0.023; IC50 [20]: > 10 µM |
| > 10 | 0.006 | 1.2 (≈ 0.34 µg/mL) | 13 | 24 | > 10 | 0.011 | 10 | 9.4 | 5 | > 10 | > 10 | > 10 | > 10 | 200 | 36 | 240 (≈ 68 µg/mL) | 0.0043 | 0.009 | 259 | c1ccc(Nc2nc3c(s2)CCCc2[nH]ncc2-3)nc1 | Kp at 1 h [27]: 0.8; IC50 [16]: > 10 µM; EC50 [17]: > 10 µM; IC50 [18]: > 10 µM; fraction unbound [19]: 0.011; IC50 [20]: > 10 µM |
